# Bioassay records as filed in PubChem.
# Only some compounds are listed: those with a hit (about 3.9% of all), similar ones and a draw of the others.
# SR-BI DiI-HDL act – SR-BI HDL lipid transfer activation. CHO ldlA[mSR-BI] cells, DiI-HDL uptake fluorescence, 3 h; 100 = double the neutral-control signal. activation, % at 12.5 µM. 320,000 compounds, 0.096% hits. AID 504775;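 active means mean replicate activation of at least 60% and every replicate at or above 60%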;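 further: 0% = median plate neutral-control signal and 100% = twice that signal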
#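 Material – SR-BI-overexpressing, LDLR-lacking CHO cells · Medium – BSA-supplemented, HEPES-buffered Ham's F12, pH 7.4 · Doses – single concentration · Times – compound with DiI-HDL co-incubation, 3 h at 37 °C · Measured by – bottom-read fluorescence, 550/595 nm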
# ABCB6 inh MLPCN – human ABCB6 transporter inhibition. Q9NP58. K562-ABCB6 porphyrin accumulation, flow cytometry, 1 h; hits give low values. 360,000 compounds, 0.19% hits. fluorescence ratio to DMSO, % at 10 µM. AID 602162;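 active means fluorescence ratio to DMSO below 75%, the collection mean minus 3 SD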;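 further: signal is porphyrin accumulated inside mitochondria; 100% equals median channel fluorescence of DMSO control wells; lower ratio means ABCB6 inhibition with less porphyrin fluorescence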
# Target sequence (Q9NP58 whole entry, looked up): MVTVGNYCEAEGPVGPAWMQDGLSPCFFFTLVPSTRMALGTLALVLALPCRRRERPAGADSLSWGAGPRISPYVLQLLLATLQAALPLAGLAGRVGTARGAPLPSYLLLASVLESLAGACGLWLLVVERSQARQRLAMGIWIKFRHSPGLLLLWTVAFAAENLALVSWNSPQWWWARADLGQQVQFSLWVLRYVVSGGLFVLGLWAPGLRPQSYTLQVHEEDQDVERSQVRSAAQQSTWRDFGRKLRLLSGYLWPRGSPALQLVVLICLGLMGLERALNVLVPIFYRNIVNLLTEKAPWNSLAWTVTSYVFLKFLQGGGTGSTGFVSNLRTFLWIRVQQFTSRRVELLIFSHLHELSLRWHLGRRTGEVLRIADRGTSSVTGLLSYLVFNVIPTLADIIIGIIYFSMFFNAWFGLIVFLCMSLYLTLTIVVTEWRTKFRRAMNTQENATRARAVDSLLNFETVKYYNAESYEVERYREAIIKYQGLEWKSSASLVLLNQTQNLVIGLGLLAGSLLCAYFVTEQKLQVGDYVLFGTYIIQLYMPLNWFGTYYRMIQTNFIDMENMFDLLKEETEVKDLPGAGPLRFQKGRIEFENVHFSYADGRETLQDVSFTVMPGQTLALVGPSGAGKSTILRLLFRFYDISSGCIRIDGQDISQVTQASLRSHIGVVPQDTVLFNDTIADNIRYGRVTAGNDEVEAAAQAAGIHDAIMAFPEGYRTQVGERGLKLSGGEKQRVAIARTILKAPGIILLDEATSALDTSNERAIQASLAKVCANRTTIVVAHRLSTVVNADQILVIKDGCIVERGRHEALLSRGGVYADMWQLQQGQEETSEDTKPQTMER
# GAA850 FXN act – frataxin GAA850 promoter activation | activation, % at 6 µM | AID 540364 | HEK293 lucGAA850 FXN promoter luciferase reporter, 24 h; percent of 10 µM SAHA response | 360,000 compounds, 0.56% hits;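 active means activation above the average of all compounds screened plus 3 SD, cutoff fixed separately per campaign, cut at about 7.5% in these data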;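 further: 0% = DMSO wells and 100% = 10 µM SAHA wells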
# HIF activator – HIF pathway transcriptional activation | U2OS HRE-luciferase reporter, luminescence; normalized: DMSO 0%, desferrioxamine 100% | activation, % at 7.5 µM (by protocol) | 300,000 compounds, 0.32% hits;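 active means mean activation of at least 10% of the iron chelator positive control signal, with at least half of replicates also reaching 10%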
# AHR activator – human AHR activation. activation, % at 5 µM. AHR-responsive luciferase reporter cells, luminescence. P35869. 320,000 compounds, 2.5% hits; in the data active means activation above about 47%;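 further: 0% = vehicle wells and 100% = reference agonist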
# SR-BI DiI inh – inhibitors of mouse SR-BI mediated HDL lipid uptake; ldlA[mSR-BI] CHO cells, DiI-HDL uptake fluorescence, 3 h; Q61009; inhibition, % at 12.5 µM; 320,000 compounds, 0.96% hits;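 active means mean replicate inhibition of at least 70% and a set share of replicates each scoring 70 or more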;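 further: 0% = median of neutral control wells and 100% = median of positive control wells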
# GAA30 FXN cntr – counter-screen for GAA850 frataxin promoter activators: GAA30 promoter activation | 1,900 compounds, 66% hits | activation, % at 6 µM | AID 588350 | shares compounds with GAA850 FXN act | HEK293 lucGAA30 FXN promoter luciferase, 24 h; DMSO = 0%, 5 µM ipriflavone = 100%;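 active means mean activation above the mean of solvent-only control wells plus 3 SD, cut at about 22% in these data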;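 further: counterscreen of GAA850 promoter hits where activity marks nonselective or luminescence artifacts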
# GAA850 confirm – confirmation of GAA850 frataxin (FXN) promoter activators; shares compounds with GAA850 FXN act; HEK293 lucGAA850 FXN promoter luciferase reporter, 24 h; 100% = activation by SAHA; activation, % at 6 µM; 1,900 compounds, 86% hits; AID 588351;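 active means mean activation above a set limit taken from the primary screen, cut at about 8% in these data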;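 further: 0% = DMSO wells and 100% = 10 µM SAHA wells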
# The depositor's hits bear a star; . = no result given.
SMILES,SR-BI DiI-HDL act,ABCB6 inh MLPCN,GAA850 FXN act,HIF activator,AHR activator,SR-BI DiI inh,GAA30 FXN cntr,GAA850 confirm
CC(=O)Nc1ccc2c(c1)Cc1cc(N3C(=O)C=CC3=O)ccc1-2,-18.7,84.0,11.0*,.,.,18.7,-84.8,-5.6
CCCCOC(=O)Nc1ccc(N2CCCCC2)cc1,5.8,105.0,8.1*,1.2,-0.3,-5.8,92.6*,30.9*
O=C(/C=C\c1ccccc1[N+](=O)[O-])Nc1ccccc1,-42.6,98.0,3.2,4.9,40.2,42.6,.,.
O=C(Nc1ccccc1O)c1ccc(NS(=O)(=O)c2cccc3cccnc23)cc1,-0.5,105.0,19.9*,127.3*,14.0,0.5,56.3*,73.3*
CCc1nc2ccc(C(=O)NCCOc3ccc(OC)cc3)cn2c1N(CC)Cc1ccc(OC)c(OC)c1,.,95.0,8.4*,.,.,.,4.6,4.2
C[C@H](CO)N1C[C@H](C)[C@@H](CN(C)C(=O)Nc2ccc(C(F)(F)F)cc2)Oc2ccc(NC(=O)Cc3ccccc3)cc2C1=O,-21.9,97.0,-1.3,.,-1.0,21.9,.,.
O=C(Nc1ccc(N2CCCC2)c(Cl)c1)c1ccc([N+](=O)[O-])o1,-48.1,97.0,17.9*,.,.,48.1,117.7*,69.9*
C[C@H](CO)N1C[C@H](C)[C@H](CN(C)S(=O)(=O)c2ccc(Cl)cc2)OCc2ccccc2-c2c(n(C)c3ccccc23)C1=O,.,99.0,12.3*,.,.,.,5.5,9.8*
NC1(C(=O)O)CSSC1,14.7,88.0,9.8*,.,.,-14.7,-20.4,24.9*
O=C(NCCCN1CCOCC1)c1cc(-c2cccs2)on1,4.1,100.0,20.0*,20.5*,19.1,-4.1,112.9*,80.0*
CCOc1ccc2[nH]cc(C(=O)NCc3ccc(F)cc3)c(=O)c2c1,-28.3,100.0,-0.8,-1.1,.,28.3,.,.
O=C(Nc1ncccc1O)c1ccc(S(=O)(=O)Nc2ccccc2)cc1,11.6,101.0,19.8*,72.5*,4.4,-11.6,51.9*,46.7*
Nc1ccc(O)c2c1C(=O)c1ccccc1C2=O,-29.9,108.0,3.2,0.0,5.8,29.9,.,.
O=C1C(Cl)=C(NCCc2ccccc2)C(=O)N1CCc1ccccc1,-11.5,91.0,1.4,-17.9,35.4,11.5,.,.
S=C(Nc1ccccn1)c1ccccn1,41.7,93.0,14.6*,3.2,60.9*,-41.7,104.3*,42.7*
COc1cc(C(=O)O[C@H]2CC(C)=CC[C@@]3(C)CC[C@@](O)(C(C)C)[C@H]23)ccc1O,.,94.0,16.2*,-0.5,1.9,.,28.6*,8.1*
CCCc1c(C(=O)Nc2cc(C(C)(C)C)on2)cnn1-c1ccccc1,26.5,97.0,-0.5,0.1,-2.6,-26.5,.,.
C/C(=N\NC(=O)c1nnn(-c2nonc2N)c1-c1ccccc1)c1cccnc1,-8.1,95.0,0.1,.,.,8.1,.,.
O=C(OCC(=O)c1c[nH]c2ccccc12)c1ccco1,-10.5,100.0,2.4,2.8,9.5,10.5,.,.
CSc1nc(N)nc(SC2C=CCCC2)c1C#N (centres undefined),-30.3,92.0,12.6*,0.4,-5.4,30.3,40.5*,21.6*
O=C(NCC1CCCO1)c1cc(-c2ccccc2)on1 (centres undefined),-12.3,91.0,23.8*,15.4*,5.2,12.3,157.4*,90.5*
